What was measured:
Type in all cases: functional
MDA-MB-435 = assay: Anticancer activity against human MDA-MB-435 cells after 48 hrs by SRB assay; settings: MDA-MB-435, 48 h
OVCAR-8 = assay: Anticancer activity against human OVCAR8 cells after 48 hrs by SRB assay; settings: OVCAR-8, 48 h
HCT-116 = assay: Anticancer activity against human HCT116 cells after 48 hrs by SRB assay; settings: HCT-116, 48 h
SNB-19 = assay: Anticancer activity against human SNB19 cells after 48 hrs by SRB assay; settings: SNB-19, 48 h
NCI-H23 = assay: Anticancer activity against human NCI-H23 cells after 48 hrs by SRB assay; settings: NCI-H23, 48 h
NCI-H226 = assay: Anticancer activity against human NCI-H226 cells after 48 hrs by SRB assay; settings: NCI-H226, 48 h
SK-MEL-28 = assay: Anticancer activity against human SK-MEL-28 cells after 48 hrs by SRB assay; settings: SK-MEL-28, 48 h
UACC-257 = assay: Anticancer activity against human UACC257 cells after 48 hrs by SRB assay; settings: UACC-257, 48 h
SF-268 = assay: Anticancer activity against human SF268 cells after 48 hrs by SRB assay; settings: SF-268, 48 h
U-251 = assay: Anticancer activity against human U251 cells after 48 hrs by SRB assay; settings: U-251, 48 h
HOP-92 = assay: Anticancer activity against human HOP92 cells after 48 hrs by SRB assay; settings: HOP-92, 48 h
ACHN = assay: Anticancer activity against human ACHN cells after 48 hrs by SRB assay
NCI-H460 = assay: Anticancer activity against human NCI-H460 cells after 48 hrs by SRB assay; settings: NCI-H460, 48 h
LOX IMVI = assay: Anticancer activity against human LOXIMVI cells after 48 hrs by SRB assay
HT-29 = assay: Anticancer activity against human HT-29 cells after 48 hrs by SRB assay; settings: HT-29, 48 h
OVCAR-3 = assay: Anticancer activity against human OVCAR-3 cells after 48 hrs by SRB assay; settings: OVCAR-3, 48 h
MCF7 = assay: Anticancer activity against human MCF7 cells after 48 hrs by SRB assay; settings: MCF7, 48 h
In short: (§1)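 Grown in RPMI 1640 with 10% FBS and 2 mM L-glutamine at 37 °C, 5% CO2. Seeded at densities set by doubling time, then preincubated 24 h. Continuous 48 h drug exposure at four concentrations (0.1, 1, 10, 100), triplicate wells. Fixed with cold TCA (final 10%) at 4 °C, 60 min. Stained with 0.4% SRB in 1% acetic acid, eluted with 10 mM Tris base, read at 540/690 nm. Percent growth versus control wells.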

NCI-H522 = assay: Anticancer activity against human NCI-H522 cells after 48 hrs by SRB assay; settings: NCI-H522, 48 h
UACC-62 = assay: Anticancer activity against human UACC62 cells after 48 hrs by SRB assay; settings: UACC-62, 48 h
MDA-MB-231 = assay: Anticancer activity against human MDA-MB-231 cells after 48 hrs by SRB assay; settings: MDA-MB-231, 48 h
BT-549 = assay: Anticancer activity against human BT549 cells after 48 hrs by SRB assay; settings: BT-549, 48 h
RPMI-8226 = assay: Anticancer activity against human RPMI8226 cells after 48 hrs by SRB assay; settings: RPMI-8226, 48 h
SW-620 = assay: Anticancer activity against human SW620 cells after 48 hrs by SRB assay; settings: SW-620, 48 h
T47D = assay: Anticancer activity against human T47D cells after 48 hrs by SRB assay
SN12C = assay: Anticancer activity against human SN12C cells after 48 hrs by SRB assay
PC-3 = assay: Anticancer activity against human PC3 cells after 48 hrs by SRB assay; settings: PC-3, 48 h; in short: as §1
DU-145 = assay: Anticancer activity against human DU145 cells after 48 hrs by SRB assay; settings: DU-145, 48 h
HCT-15 = assay: Anticancer activity against human HCT15 cells after 48 hrs by SRB assay; settings: HCT-15, 48 h
SNB-75 = assay: Anticancer activity against human SNB75 cells after 48 hrs by SRB assay; settings: SNB-75, 48 h
OVCAR-4 = assay: Anticancer activity against human OVCAR4 cells after 48 hrs by SRB assay; settings: OVCAR-4, 48 h
RXF 393 = assay: Anticancer activity against human […] cells after 48 hrs by SRB assay; settings: RXF 393, 48 h
UO-31 = assay: Anticancer activity against human UO31 cells after 48 hrs by SRB assay; settings: UO-31, 48 h
KM12 = assay: Anticancer activity against human KM12 cells after 48 hrs by SRB assay; settings: KM12, 48 h
CCRF-CEM = assay: Anticancer activity against human CCRF-CEM cells after 48 hrs by SRB assay
SR = assay: Anticancer activity against human SR cells after 48 hrs by SRB assay
[1] = Anticancer activity against human Hs 578T cells after 48 hrs by SRB assay
CAKI-1 = assay: Anticancer activity against human Caki1 cells after 48 hrs by SRB assay; settings: CAKI-1, 48 h
IGROV-1 = assay: Anticancer activity against human IGROV1 cells after 48 hrs by SRB assay; settings: IGROV-1, 48 h
SK-MEL-5 = assay: Anticancer activity against human SK-MEL-5 cells after 48 hrs by SRB assay; settings: SK-MEL-5, 48 h
MDA-MB-468 = assay: Anticancer activity against human MDA-MB-468 cells after 48 hrs by SRB assay; settings: MDA-MB-468, 48 h
M14 = assay: Anticancer activity against human M14 cells after 48 hrs by SRB assay; settings: M14, 48 h
786-0 = assay: Anticancer activity against human 786-0 cells after 48 hrs by SRB assay; settings: 786-0, 48 h
HOP-62 = assay: Anticancer activity against human HOP62 cells after 48 hrs by SRB assay; settings: HOP-62, 48 h; in short: as §1
SK-OV-3 = assay: Anticancer activity against human SKOV3 cells after 48 hrs by SRB assay; settings: SK-OV-3, 48 h
SF-539 = assay: Anticancer activity against human SF539 cells after 48 hrs by SRB assay; settings: SF-539, 48 h
NCI-H322M = assay: Anticancer activity against human NCI-H322M cells after 48 hrs by SRB assay
A498 = assay: Anticancer activity against human A498 cells after 48 hrs by SRB assay; settings: A498, 48 h
SK-MEL-2 = assay: Anticancer activity against human SK-MEL-2 cells after 48 hrs by SRB assay; settings: SK-MEL-2, 48 h
TK-10 = assay: Anticancer activity against human TK10 cells after 48 hrs by SRB assay; settings: TK-10, 48 h
OVCAR-5 = assay: Anticancer activity against human OVCAR5 cells after 48 hrs by SRB assay; settings: OVCAR-5, 48 h
MOLT-4 = assay: Anticancer activity against human MOLT4 cells after 48 hrs by SRB assay; settings: MOLT-4, 48 h
COLO 205 = assay: Anticancer activity against human COLO205 cells after 48 hrs by SRB assay; settings: COLO 205, 48 h; in short: as §1
A549 = assay: Anticancer activity against human A549 cells after 48 hrs by SRB assay; settings: A549, 48 h; in short: as §1
EKVX = assay: Anticancer activity against human EKVX cells after 48 hrs by SRB assay
Malme-3M = assay: Anticancer activity against human MALME-3M cells after 48 hrs by SRB assay
HCC 2998 = assay: Anticancer activity against human HCC2998 cells after 48 hrs by SRB assay; settings: HCC 2998, 48 h
HL-60(TB) = assay: Anticancer activity against human HL-60(TB) cells after 48 hrs by SRB assay; settings: HL-60, 48 h
K562 = assay: Anticancer activity against human K562 cells after 48 hrs by SRB assay; settings: K562, 48 h

With `COc1ccc(C2CC(c3cc(OC)c(OC)c(OC)c3)=NO2)cc1OCCCCOc1cc2c(cc1OC)C(=O)N1CCC[C@H]1C=N2` (stereo partly drawn) the GI50 (MDA-MB-435) was 3.54 µM, the GI50 (OVCAR-8) was 2550 nM and the GI50 (HCT-116) was 1700 nM. The GI50 (SNB-19) was 1960 nM, the GI50 (NCI-H23) was 1830 nM and the GI50 (NCI-H226) was 1670 nM. The GI50 (SK-MEL-28) was 2070 nM, the GI50 (UACC-257) was 2330 nM and the GI50 (SF-268) was 1890 nM. The GI50 (U-251) was 1730 nM, the GI50 (HOP-92) was 2470 nM and the GI50 (ACHN) was 2410 nM. It also gave a GI50 (NCI-H460) of 1850 nM, a GI50 (LOX IMVI) of 1470 nM and a GI50 (HT-29) of 2750 nM. For the same compound, the GI50 (OVCAR-3) was 1940 nM, the GI50 (MCF7) was 1750 nM and the GI50 (NCI-H522) was 610 nM. For the same compound, the GI50 (UACC-62) was 1520 nM, the GI50 (MDA-MB-231) was 1150 nM and the GI50 (BT-549) was 1230 nM. For the same compound, the GI50 (RPMI-8226) was 1430 nM, the GI50 (SW-620) was 1550 nM and the GI50 (T47D) was 1310 nM. The GI50 (SN12C) was 1580 nM, the GI50 (PC-3) was 320 nM and the GI50 (DU-145) was 320 nM. For the same compound, the GI50 (HCT-15) was 2270 nM, the GI50 (SNB-75) was 1710 nM and the GI50 (OVCAR-4) was 2070 nM. For the same compound, the GI50 (RXF 393) was 1390 nM, the GI50 (UO-31) was 2090 nM and the GI50 (KM12) was 1740 nM. For the same compound, the GI50 (CCRF-CEM) was 1410 nM, the GI50 (SR) was 1120 nM and the GI50 [1] was 1100 nM. It also gave a GI50 (CAKI-1) of 3.09 µM, a GI50 (IGROV-1) of 1570 nM and a GI50 (SK-MEL-5) of 1470 nM. The GI50 (MDA-MB-468) was 1340 nM, the GI50 (M14) was 1730 nM and the GI50 (786-0) was 1570 nM. For the same compound, the GI50 (HOP-62) was 1680 nM, the GI50 (SK-OV-3) was 3.37 µM and the GI50 (SF-539) was 1800 nM. It also gave a GI50 (NCI-H322M) of 3.46 µM, a GI50 (A498) of 1720 nM and a GI50 (SK-MEL-2) of 2030 nM. It also gave a GI50 (TK-10) of 3.51 µM, a GI50 (OVCAR-5) of 3.13 µM and a GI50 (MOLT-4) of 1850 nM. For the same compound, the GI50 (COLO 205) was 1960 nM, the GI50 (A549) was 2330 nM and the GI50 (EKVX) was 3.68 µM. For the same compound, the GI50 (Malme-3M) was 2880 nM, the GI50 (HCC 2998) was 1580 nM and the GI50 (HL-60(TB)) was 1900 nM. For the same compound, the GI50 (K562) was 1260 nM.

From ChEMBL document CHEMBL1240422, “Design, synthesis and biological evaluation of 3,5-diaryl-isoxazoline/isoxazole-pyrrolobenzodiazepine conjugates as potential anticancer agents” (2010)
